# Bioassay records deposited in PubChem by several laboratories.
# APP transl inh – APP translation inhibition. SH-SY5Y APP 5'UTR-luciferase reporter, luminescence. inhibition, % at 2 µM. 190,000 tested, 0.82% active. AID 1285;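 active = inhibition above a set limit, derived from the sample mean plus 3 SD, cut at about 45% in these data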
# Ba/F3 V617F tox – lowers viability of Ba/F3 cells expressing EpoR and JAK2V617F; ATP luminescence; inhibition, % at 5.6 µM; 220,000 tested, 1.1% active; AID 1446;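 active = inhibition above the campaign mean plus 3 SD over all tested compounds, cut at about 24% in these data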;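 note: cytokine-independent growth of Ba/F3 cells driven by EpoR plus mutant JAK2; 0% = DMSO-treated cells and 100% = JAK inhibitor I control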
# MT stabilize HCS – microtubule stabilizers in HeLa cells. 200,000 tested, 0.83% active. HeLa tubulin immunostaining HCS, 24 h; share of cells brighter than vehicle mean+2SD. % tubulin-high responders, % at 10 µM. AID 2205;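 active = plate Z-score above 3 for both tubulin-high and condensed-nucleus cell shares, with cell loss under 80%, at 10 µM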;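 note: anti alpha tubulin signal scored within the nucleus-defined area of each cell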
# BaF3 tox – counter-screen for JAK2V617F inhibitors: parental Ba/F3 viability inhibitors; AID 1486; CellTiter-Glo ATP luminescence; inhibition, % at 5.6 µM; 220,000 tested, 1.1% active;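 active = inhibition above a per-campaign cutoff, the mean inhibition of all tested compounds plus 3 SD, cut at about 27% in these data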;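 note: 0% = DMSO wells and 100% = JAK Inhibitor I control wells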
# IEC-6 tox – kills IEC-6 intestinal cells in KLF5 counter-screen. 290,000 tested, 0.78% active. inhibition, % at 5 µM. IEC-6 cytotoxicity, luminescence viability; in the data active = inhibition above about 22%;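 note: 0% = plate median of test compound wells and 100% = cytotoxic reference compound wells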
# bCat nuc transl – modulators of beta-catenin nuclear translocation. nuclear translocation activity, % at 5 µM. 190,000 tested, 0.3% active. HeLa beta-catenin nuclear translocation, immunofluorescence imaging;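 active = nuclear translocation activity above 50% at 5 µM, with a well cell count of 50 or more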;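 note: per-cell ratio of nuclear to cytoplasmic median beta-catenin stain intensity; plate controls were DMSO negative control for no effect and GSK-3 inhibitor IX positive control for full effect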
#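 System: Human HeLa cells, endogenous beta-catenin | Compound dosing: 5 µM primary, 0.02–20 µM confirmation | Timing: 24 h compound exposure at 37°C, 5% CO2 | Measured by: Fluorescence imaging of beta-catenin antibody stain plus DAPI | Read-out basis: % activation of per-cell nuclear versus cytoplasmic median beta-catenin signal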
# Numbers without * were called inactive; . = no result shown. Hits are enriched below; roughly 2.2% of the tested compounds scored in any of these assays.
SMILES,APP transl inh,Ba/F3 V617F tox,MT stabilize HCS,BaF3 tox,IEC-6 tox,bCat nuc transl
COc1ccc(-c2nc(-c3ccccn3)no2)cc1,46*,34*,1,35*,28*,0
Cc1sc2nc(-c3ccncc3)[nH]c(=O)c2c1-c1ccccc1,16,-2,2,-1,1,3
c1ccc(-c2cn(-c3ccccc3)c3[n+]2CCS3)cc1,-5,69*,2,63*,-2,-1
CC(=O)c1sccc1NC(=O)CC(C)(C)CC(=O)O,.,2,.,-1,-8,0
CC/C(=N\NC(=O)c1ccncc1)C12CC3CC(CC(C3)C1)C2,52*,4,2,4,0,-5
Cc1sc2nc(CN(Cc3cccs3)C(=O)C3CC3)[nH]c(=O)c2c1C,11,11,4,86*,-7,-9
COc1cccc(C2=CC(c3cccs3)n3nnnc3N2)c1 (centres undefined),27,3,33*,5,21,1
COc1ccc(-c2cc(C)no2)cc1S(=O)(=O)N1CCN(c2cccc(C)c2)C(C)C1 (centres undefined),.,.,.,.,0,.
Cc1cc(C)n(C(=O)/C(C#N)=N/Nc2cc(Cl)cc(Cl)c2)n1,7,2,2,8,10,4
CC(NC(=O)c1ccc2c(c1)OCO2)C(c1cccs1)N1CCN(c2ccccc2)CC1 (centres undefined),.,-1,.,-4,-5,0
CCCCNC(=O)c1sc(=S)n2c1[nH]c(=O)c1ccccc12,5,-2,5,101*,-3,1
Cc1cc2nc3ccc(=[N+](C)C)cc-3sc2cc1N,.,68*,.,85*,16,1
COc1ccc(S(=O)(=O)N2CC=C(C(=O)NC3CCCC3)CC2)cc1,.,.,.,.,5,.
CC1(C)Cc2nc3sc4c(=O)n(CC(N)=O)cnc4c3cc2CO1,1,-6,2,-3,2,-2
CCCn1c(=S)[nH]c2sc3c(c2c1=O)CCCC3,.,.,.,.,4,.
CN1CCN(CCC(=O)N/N=C/c2cc3c(cc2[N+](=O)[O-])OCO3)CC1,.,.,.,.,0,.
CC1CC(C)CN(CCCNS(=O)(=O)c2ccc3c(c2)oc(=O)n3C)C1 (centres undefined),.,.,.,.,-8,.
O=S(Cc1ccccc1)CC(O)(c1ccc(Cl)cc1)c1ccc(Cl)cc1 (centres undefined),-10,3,3,7,8,1
NS(=O)(=O)c1ccc(CNC(=S)NCc2ccc(F)cc2)cc1,.,.,.,.,4,.
CC(=O)Nc1nc(-c2ccc(Cl)cc2)ns1,-105,-4,7,1,7,-3
COc1ccc(N(C)C(=S)Oc2ccc(C(=O)Nc3ccccc3)cc2)cc1,-12,3,44*,1,-5,-2
CCc1ccc(NC(=O)C(=O)NCCOc2ccccc2Cl)cc1,-20,-1,26*,6,0,3
Cc1cccc(NC(=S)N=Nc2c(O)[nH]c3ccccc23)c1,45*,-2,2,4,38*,-4
CNC1=C(N(C(C)=O)c2ccc(Br)cc2)C(=O)c2ccccc2C1=O,55*,100*,13,102*,14,-3
O=C1C=CC(O)(c2cc(=O)c3c(O)cc(O)cc3o2)C=C1,41,44*,59,47*,1,29
SMILES,APP transl inh,Ba/F3 V617F tox,MT stabilize HCS,BaF3 tox,IEC-6 tox,bCat nuc transl
N=c1c2c(n(Cc3ccc(Cl)c(Cl)c3)c3c1CCC3)CCCC2,12,88*,5,76*,-1,4
Cc1ccc(SCC(=O)Nc2ccccc2C(=O)O)cc1,-14,0,1,8,-2,-12
CC1CCC(C(C)C)C(OC(=O)C[n+]2cc(-c3ccc(Cl)cc3)n3c2CCC3)C1 (centres undefined),.,0,.,-2,6,-2
C[C@H]1O[C@@H](O[C@H]2[C@@H](O)C[C@H](O[C@H]3[C@@H](O)C[C@H](O[C@H]4CC[C@@]5(C)[C@H](CC[C@@H]6[C@@H]5C[C@@H](O)[C@]5(C)[C@@H](C7=CC(=O)OC7)CC[C@]65O)C4)O[C@@H]3C)O[C@@H]2C)C[C@H](O)[C@@H]1O,94*,-2,8,2,4,12
O=[N+]([O-])c1cc(CN2CCN(c3cccc(C(F)(F)F)c3)CC2)c2cccnc2c1O,65*,-2,3,8,-2,0
COc1ccc(NS(=O)(=O)c2ccc(N3CCOCC3)c(NC(=O)c3ccc(OC)cc3)c2)cc1,-4,41*,3,42*,6,-2
CC(=O)N1CCCC(C(=O)c2ccc(Oc3ccccc3)cc2)C1 (centres undefined),13,2,1,2,-2,3
O=C(Cc1noc2ccccc12)Nc1ccccn1,-33,0,3,2,-4,0
